ChEMBL document CHEMBL1148699, “Characterization of the intracellular mechanisms involved in the antiaggregant properties of cinnamtannin B-1 from bay wood in human platelets” (2007)
Activity calls are given as the source filed them. No cut-off for these calls is given here.

Experiments:
Platelet [1] = assay: Effect on thrombin-induced human platelet aggregation at 0.1 uM; format: functional
Outline: (§1)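 Washed human platelets (from aspirin- and apyrase-treated PRP) in HEPES-buffered saline, pH 7.45, with 1 mM Ca2+. Preincubated 30 min with 0.1-10 µM compound (10 mM DMSO stock) or vehicle. Stimulated with 0.1 U/mL thrombin or 10 µM ADP. Read in an aggregometer at 37 °C, stirred at 1200 rpm, as lag time, % rate and % aggregation. Mean ± SEM, six determinations.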

Platelet [2] = assay: Effect on rate of thrombin-induced human platelet aggregation at 0.1 uM; format: functional; outline: as §1
Platelet [3] = assay: Effect on thrombin-induced human platelet aggregation assessed as lag time at 0.1 uM; format: functional; outline: as §1
Platelet [4] = assay: Effect on thrombin-induced human platelet aggregation at 10 uM after 10 mins; format: functional
Outline: (§2)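 Washed human platelets (aspirin 100 µM and apyrase in PRP) suspended in HBS pH 7.45 with 1 mM Ca2+. Preincubated 10 min with 10 µM agent or DMSO vehicle, then stimulated with 0.1 U/mL thrombin at 37 °C with stirring at 1200 rpm in an aggregometer. Lag time, % rate and % aggregation read from traces; mean ± SEM of four determinations.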

Platelet [5] = assay: Effect on rate of thrombin-induced human platelet aggregation at 10 uM after 10 mins; format: functional; outline: as §2
Platelet [6] = assay: Effect on thrombin-induced human platelet aggregation assessed as lag time at 10 uM after 10 mins; format: functional; outline: as §2
Platelet [7] = assay: Effect on of ADP-induced human platelet aggregation at 10 uM; format: functional; outline: as §1
[8] = molecular target: Proto-oncogene tyrosine-protein kinase Src (Homo sapiens) (UniProt P12931); assay: Inhibition of thrombin-induced pp60src activation at 10 uM after 30 mins
Proto-oncogene tyrosine-protein kinase Src (Homo sapiens), sequence (P12931 2-536 limits assumed): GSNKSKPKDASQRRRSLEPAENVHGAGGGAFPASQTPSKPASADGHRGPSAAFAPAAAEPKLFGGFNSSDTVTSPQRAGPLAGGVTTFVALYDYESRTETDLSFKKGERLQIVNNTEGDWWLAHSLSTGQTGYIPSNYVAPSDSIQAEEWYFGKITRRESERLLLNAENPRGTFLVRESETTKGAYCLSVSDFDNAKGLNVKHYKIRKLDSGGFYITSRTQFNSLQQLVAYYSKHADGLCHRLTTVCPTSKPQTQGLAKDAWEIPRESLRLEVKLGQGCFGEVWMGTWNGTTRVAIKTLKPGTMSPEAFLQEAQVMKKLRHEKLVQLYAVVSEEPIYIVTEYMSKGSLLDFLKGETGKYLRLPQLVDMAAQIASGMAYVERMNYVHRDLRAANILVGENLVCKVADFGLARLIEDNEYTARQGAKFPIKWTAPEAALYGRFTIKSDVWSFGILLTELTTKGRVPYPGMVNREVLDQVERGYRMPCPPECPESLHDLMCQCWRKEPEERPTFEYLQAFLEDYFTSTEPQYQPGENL
Outline: (§3)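 Platelets in HBS with 1 mM Ca2+ pretreated 30 min at 37 °C with 10 µM compound, alone or with 300 U/mL catalase (10 min). Sampled 10 s before and 60 s after 0.1 U/mL thrombin. SDS-PAGE and immunoblot with anti-phospho-c-Src Y416, reprobed for total pp60src. Densitometry as % of untreated resting cells; mean ± SEM, four experiments.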

Platelet [9] = assay: Effect on rate of thrombin-induced human platelet aggregation at 1.0 uM; format: functional; outline: as §1
Platelet [10] = assay: Effect on rate of thrombin-induced human platelet aggregation at 10 uM; format: functional; outline: as §1
Platelet [11] = assay: Effect on thrombin-induced human platelet aggregation at 1.0 uM; format: functional; outline: as §1
Platelet [12] = assay: Effect on thrombin-induced human platelet aggregation assessed as lag time at 10 uM; format: functional; outline: as §1
Platelet [13] = assay: Effect on thrombin-induced calcium mobilization in human platelets; format: functional, cell-based
Outline: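 Platelets loaded with 2 µM fura-2/AM for 45 min at 37 °C, 2 × 10^8 cells/mL, stirred at 37 °C. Exposed to 10 µM compound for 30 min. Ca2+-free medium with 100 µM EGTA, then 0.1 U/mL thrombin. Excitation 340/380 nm, emission 505 nm; ratio calibrated to [Ca2+]i. Peak rise above basal taken; n = 6.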

Platelet [14] = assay: Effect on thrombin-induced human platelet aggregation at 10 uM; format: functional; outline: as §1
[15] = molecular target: Tyrosine-protein kinase BTK (Homo sapiens) (UniProt Q06187); assay: Effect on thrombin-induced Btk activation in presence of catalase
Tyrosine-protein kinase BTK (Homo sapiens), sequence (Q06187 whole entry): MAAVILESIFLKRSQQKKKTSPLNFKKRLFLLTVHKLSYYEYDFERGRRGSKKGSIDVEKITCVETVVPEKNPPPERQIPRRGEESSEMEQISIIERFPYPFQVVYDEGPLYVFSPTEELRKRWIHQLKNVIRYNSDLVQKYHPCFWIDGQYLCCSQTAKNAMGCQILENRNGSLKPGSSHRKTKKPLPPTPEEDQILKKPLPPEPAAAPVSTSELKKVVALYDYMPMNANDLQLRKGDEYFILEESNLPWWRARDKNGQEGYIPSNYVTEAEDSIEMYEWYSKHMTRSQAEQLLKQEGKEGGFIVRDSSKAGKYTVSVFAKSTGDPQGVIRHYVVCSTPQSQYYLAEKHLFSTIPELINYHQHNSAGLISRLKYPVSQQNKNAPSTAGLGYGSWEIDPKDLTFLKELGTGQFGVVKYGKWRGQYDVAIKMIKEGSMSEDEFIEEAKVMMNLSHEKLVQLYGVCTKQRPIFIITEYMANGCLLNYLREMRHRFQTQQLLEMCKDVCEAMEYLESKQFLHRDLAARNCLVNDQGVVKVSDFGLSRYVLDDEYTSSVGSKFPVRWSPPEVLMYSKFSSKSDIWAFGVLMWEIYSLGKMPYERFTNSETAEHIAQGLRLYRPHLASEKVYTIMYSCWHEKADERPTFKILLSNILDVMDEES
Outline: (§4)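 Platelets in HBS with 1 mM Ca2+ held 30 min at 37 °C with 10 µM compound, alone or with 300 U/mL catalase (10 min). Samples taken 10 s before and 30 s after 0.1 U/mL thrombin, lysed in Laemmli buffer. Western blot for phospho-Btk Y223, reprobed for total Btk. Densitometry as % of resting control; mean ± SEM, four experiments.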

[16] = molecular target: Proto-oncogene tyrosine-protein kinase Src (Homo sapiens) (UniProt P12931); assay: Inhibition of thrombin-induced pp60src activation in presence of catalase; outline: as §3
Platelet [17] = assay: Reduction of thrombin-induced phosphotyrosine content in human platelets at 10 uM after 30 mins
Platelet [18] = assay: Effect on rate of ADP-induced human platelet aggregation at 10 uM; format: functional; outline: as §1
[19] = molecular target: Tyrosine-protein kinase BTK (Homo sapiens) (UniProt Q06187); assay: Effect on thrombin-induced Btk activation at 10 uM after 30 mins; outline: as §4
Platelet [20] = assay: Effect on thrombin-induced human platelet aggregation in presence of catalase; format: functional
Outline: (§5)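 Washed human platelets in HBS with 1 mM Ca2+. Treated with 10 µM compound for 30 min, plus either 300 U/mL catalase for 10 min or 100 µM colchicine for 2 h; controls received each agent alone or vehicle. Thrombin 0.1 U/mL at 37 °C, stirring at 1200 rpm. Lag time, % rate and % aggregation recorded; mean ± SEM, six determinations.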

Platelet [21] = assay: Effect on ADP-induced human platelet aggregation assessed as lag time at 10 uM; format: functional; outline: as §1
Platelet [22] = assay: Effect on rate of thrombin-induced human platelet aggregation in presence of colchicine; format: functional; outline: as §5
Platelet [23] = assay: Effect on thrombin-induced human platelet aggregation assessed as lag time in presence of catalase; format: functional; outline: as §5
Platelet [24] = assay: Effect on thrombin-induced human platelet aggregation in presence of colchicine; format: functional; outline: as §5
Platelet [25] = assay: Effect on thrombin-induced human platelet aggregation assessed as lag time in presence of colchicine; format: functional; outline: as §5
Platelet [26] = assay: Effect on thrombin-induced microtubular reorganization at 10 uM after 30 mins; format: functional, Homo sapiens
Outline: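 Platelets pretreated with 10 µM compound for 30 min at 37 °C, then 0.1 U/mL thrombin for 1 min in HBS at 2 × 10^7 cells/mL. Fixed in an equal volume of ice-cold 3% formaldehyde in PBS for 10 min, permeabilized with 0.025% NP40, stained 30 min with 1 µM Oregon Green 488 paclitaxel. Fluorescence at ex 488/em 522 nm; n = 6.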

Platelet [27] = assay: Effect on rate of thrombin-induced human platelet aggregation in presence of catalase; format: functional; outline: as §5
Platelet [28] = assay: Effect on thrombin-induced human platelet aggregation assessed as lag time at 1.0 uM; format: functional; outline: as §1

## COc1cc2c(c(OC)c1OC)-c1ccc(OC)c(=O)cc1[C@@H](NC(C)=O)CC2 [COLCHICINE]
Platelet [1]
  Activity: 71.2%
Platelet [2]
  Activity: 59%
Platelet [3]
  Time: 9.3 s

## Cc1ccc(-c2nn(C(C)(C)C)c3ncnc(N)c23)cc1
Platelet [4]
  Activity: 67.1%
Platelet [5]
  Activity: 59.7%
Platelet [6]
  Time: 26.5 s

## C/C(O)=C(\C#N)C(=O)Nc1cc(Br)ccc1Br
Platelet [4]
  Activity: 68.7%
Platelet [5]
  Activity: 66.3%
Platelet [6]
  Time: 24.3 s

## Oc1cc(O)c2c(c1)O[C@@]1(c3ccc(O)c(O)c3)Oc3cc(O)c4c(c3[C@@H]2[C@H]1O)O[C@H](c1ccc(O)c(O)c1)[C@H](O)[C@H]4c1c(O)cc(O)c2c1O[C@H](c1ccc(O)c(O)c1)[C@H](O)C2 [CINNAMTANNIN B1]
Platelet [1]
  Activity: 81.9%
Platelet [7]
  Activity: 9.5%
[8]
  Activity: Active
Platelet [9]
  Activity: 43.7%
Platelet [10]
  Activity: 42.1%
Platelet [11]
  Activity: 80.6%
Platelet [12]
  Time: 10.6 s
Platelet [13]
  Activity: inactive
Platelet [14]
  Activity: 71.8%
[15]
  Activity: 90%
[16]
  Activity: Active
Platelet [17]
  Activity: Active
Platelet [18]
  Activity: 9%
Platelet [2]
  Activity: 49%
[19]
  Activity: 50%
Platelet [20]
  Activity: 77%
Platelet [3]
  Time: 9.2 s
Platelet [21]
  Time: 15.6 s
Platelet [22]
  Activity: 40.3%
Platelet [23]
  Time: 9.1 s
Platelet [24]
  Activity: 74.6%
Platelet [25]
  Time: 15 s
Platelet [26]
  Activity: 15%
Platelet [27]
  Activity: 48.1%
Platelet [28]
  Time: 9.8 s
